# UCH37 DUB inh: inhibitors of human deubiquitinating enzyme UCH37. Q9Y5K5. purified proteasome/UCH37, Ub-AMC cleavage fluorescence. inhibition, % (test concentration not listed). hit rate 0.33% among 330,000;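 active = mean inhibition over replicate wells above about 20%, limit read from the data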;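 note: 0% = compound-free wells with enzyme and 100% = wells lacking proteasome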
#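 Material: human UCH37 enzyme supplied as purified proteasome complex / Amount: 0.15 nM proteasome as dispensed / Buffer or medium: pH 7.4 Tris-HCl (50 mM) with ovalbumin, ATP-MgCl2, DTT / Times: preincubation 30 min, reaction 25 min, room temperature / Technique: AMC fluorescence from Ub-AMC cleavage, excitation 355 nm, emission 460 nm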
# MEKK3 PB1 HTS: MEKK3-MEK5 PB1 interaction, increase or decrease; Q99759; bead-based flow cytometry, Alexa488-MEK5 binding to MEKK3; actives lie on both sides; 0 = blocked by unlabeled MEK5, 100 = vehicle; binding response (% of control), % at 10 µM; hit rate 1.4% among 290,000; AID 1529;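 active = binding response more than 3 SD above or below the average of its plate-row segment, actives on both sides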;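 note: Alexa488 bead fluorescence after subtracting the streptavidin-only scavenger bead signal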
# Apaf1 inhib: inhibitors of human Apaf-1 apoptosome | O14727 | reconstituted apoptosome caspase-3 activity, DEVD-Rh110 fluorescence | inhibition, % at 20 µM | hit rate 0.71% among 330,000; active = inhibition of at least 40% at 20 µM;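 note: plate controls were DMSO wells for no effect and DEVD-CHO caspase inhibitor wells for full effect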
# Target sequence (O14727 whole entry, looked up): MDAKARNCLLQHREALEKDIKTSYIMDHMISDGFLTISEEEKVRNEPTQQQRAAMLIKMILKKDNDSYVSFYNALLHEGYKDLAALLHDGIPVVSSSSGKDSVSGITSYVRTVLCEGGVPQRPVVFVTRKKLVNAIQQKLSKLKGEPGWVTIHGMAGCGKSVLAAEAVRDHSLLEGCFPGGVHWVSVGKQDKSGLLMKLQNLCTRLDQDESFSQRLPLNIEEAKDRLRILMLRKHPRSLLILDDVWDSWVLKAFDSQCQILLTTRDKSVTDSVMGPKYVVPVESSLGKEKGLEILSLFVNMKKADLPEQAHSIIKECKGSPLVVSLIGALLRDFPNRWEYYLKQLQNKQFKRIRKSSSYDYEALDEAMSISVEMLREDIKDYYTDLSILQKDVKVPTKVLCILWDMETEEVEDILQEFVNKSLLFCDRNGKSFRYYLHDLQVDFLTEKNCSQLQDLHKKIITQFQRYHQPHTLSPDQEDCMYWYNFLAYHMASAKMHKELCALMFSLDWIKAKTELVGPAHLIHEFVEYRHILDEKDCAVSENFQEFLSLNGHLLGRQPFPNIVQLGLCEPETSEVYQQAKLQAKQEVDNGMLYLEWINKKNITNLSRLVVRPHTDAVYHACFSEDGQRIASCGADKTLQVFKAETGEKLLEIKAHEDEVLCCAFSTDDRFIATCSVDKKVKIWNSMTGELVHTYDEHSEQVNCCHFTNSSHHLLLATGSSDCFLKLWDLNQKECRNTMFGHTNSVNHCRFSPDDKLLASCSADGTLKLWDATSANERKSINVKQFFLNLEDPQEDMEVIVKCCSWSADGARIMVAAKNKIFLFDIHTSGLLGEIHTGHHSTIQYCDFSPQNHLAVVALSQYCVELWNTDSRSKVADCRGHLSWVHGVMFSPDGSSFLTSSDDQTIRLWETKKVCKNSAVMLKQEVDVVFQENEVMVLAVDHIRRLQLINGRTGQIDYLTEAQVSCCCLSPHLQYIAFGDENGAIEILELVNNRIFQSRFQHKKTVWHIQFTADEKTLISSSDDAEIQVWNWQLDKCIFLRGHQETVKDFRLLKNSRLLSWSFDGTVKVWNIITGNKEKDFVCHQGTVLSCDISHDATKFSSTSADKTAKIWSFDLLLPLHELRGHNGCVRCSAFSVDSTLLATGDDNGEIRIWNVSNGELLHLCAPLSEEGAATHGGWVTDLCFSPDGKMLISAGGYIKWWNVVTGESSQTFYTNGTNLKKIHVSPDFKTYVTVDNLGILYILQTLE
#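 System – cell-free apoptosome with Apaf-1, procaspase-3 and caspase-9 · Buffer or medium – pH 7.5 Hepes buffer with CHAPS, BSA, DTT · Also added – cytochrome c with DEVD-Rh110 · Times – 30 min compound preincubation, 50 min activation, room temperature · Technique – Rh110 fluorescence intensity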
# MEKK2mut PB1 HTS: signal of MEK5 binding to mutant human MEKK2 PB1 domain. hit rate 0.35% among 290,000. bead flow cytometry, Alexa488-MEK5 binding to MEKK2 mutant. AID 1530. percent response, % at 10 µM; in the data active = percent response above about 24%, passing the limit was not always enough
# UBC13 inh: inhibitors of human UBC13 polyubiquitin chain formation; P61088; TR-FRET; inhibition, % at 20 µM; hit rate 0.47% among 330,000; in the data active = inhibition above about 45%, passing the limit was not always enough
# MEKK2 WT-MEK5: raises or lowers MEK5 binding to wildtype human MEKK2 PB1 domain. hit rate 1.1% among 290,000. binding response (% of control), % at 10 µM. AID 1531. bead flow cytometry, Alexa488-MEK5 binding to MEKK2 WT; actives lie on both sides; in the data active = binding response below about 67% or above about 130%
# Apaf-1 inh conf2: confirmation of Apaf-1 inhibitors; hit rate 25% among 1,800; reconstituted apoptosome, caspase-3 DEVD-Rh110 fluorescence; inhibition, % at 20 µM; shares compounds with Apaf1 inhib; AID 504614;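 active = mean inhibition of at least 40% at 20 µM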;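 note: plate controls were DMSO wells for no effect and DEVD-CHO caspase inhibitor control wells for full effect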
# Rh110 quench: counter-screen for Apaf-1 inhibitors: fluorescence interference. shares compounds with Apaf1 inhib. Rh110 fluorescence interference, quenched caspase reaction. activation (fluorescence interference), % at 20 µM. 1,800 tested, under 10 active. AID 504615;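 active = signal rise of 40% or more at 20 µM, treated as a fluorescence artifact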
# Apaf1 inh interf: shows fluorescence interference in the Apaf-1 inhibitor assay format; fluorescence interference counterscreen, Apaf-1 assay format; IC50, µM; 460 tested, under 10 active; AID 588538; shares compounds with Apaf1 inhib; call rule not given here
# Active calls of the source: *; i = inactive; x = not tested or not shown. An excerpt weighted towards active compounds, which were near 3% of everything screened.
SMILES,UCH37 DUB inh,MEKK3 PB1 HTS,Apaf1 inhib,MEKK2mut PB1 HTS,UBC13 inh,MEKK2 WT-MEK5,Apaf-1 inh conf2,Rh110 quench,others
CCCCN(CCCC)C(=S)N/N=C/c1c(C)[nH]n(-c2ccccc2)c1=O,x,86,57*,-4,-44,91,-3,16,
O=C1Nc2cc(Cl)c(Cl)cc2N(O)N1c1ccc(Cl)cc1,1,96,-21,0,3,94,x,x,
Cc1cc(C)n2c(SCC(=O)NC3CCCCC3)nnc2n1,-8,84,4,-8,0,89,x,x,
Cc1ccc(-n2c(O)c(/C=N/Nc3ccc(S(=O)(=O)N4CCOCC4)cc3[N+](=O)[O-])c3ccccc3c2=O)c(C)c1,11,106,51*,-2,-60,99,31,6,
CCOC(=O)C1CCCN(C2=C(NS(=O)(=O)c3ccc(Br)cc3)C(=O)c3ccccc3C2=O)C1 (stereo not given),13,105,67*,-1,-84,93,48*,21,
COCCNC(=S)N1CCN(c2cccc(C(F)(F)F)c2)CC1,2,100,7,-5,-4,99,x,x,
Cn1ccc2cc3c(cc21)CCN3C(=O)Nc1cccnc1,1,x,66*,x,-20,x,15,5,
Nc1c(C(=O)NCc2ccc3c(c2)OCO3)c2nc3ccccc3nc2n1CCCN1CCOCC1,-92,107,90*,9,1,117,44*,10,Apaf1 inh interf=>100
O=C(NCc1ccncc1)c1cncc(Br)c1,3,99,-3,-5,2,99,x,x,
CC1CCCN(C2=C(NS(=O)(=O)c3ccc(Br)cc3)C(=O)c3ccccc3C2=O)C1 (stereo not given),x,101,51*,-2,-49,96,31,-2,
CC/C(=N/Nc1cccc(C)c1)c1cnnc(SC)n1,x,92,63*,-1,-11,92,13,5,
COc1ccc(C(C)=O)cc1CSc1nnc(Nc2ccc(C)cc2)s1,4,114,20,3,-5,106,x,x,
CCN(CC(=O)Nc1ccc(NC(C)=O)cc1)C(=O)c1ccccc1Sc1ccccc1C#N,0,x,56*,x,35,x,37,6,
CCS(=O)(=O)N1CCN(CC(=O)NC2CCCCC2)CC1,2,100,7,3,-3,99,x,x,
COc1ccc(CC(=O)N(Cc2ccccc2)c2ccc(C)cc2)cc1S(=O)(=O)N1CCOCC1,-2,x,43*,x,28,x,43*,6,Apaf1 inh interf=>100
Cc1cc2cc(C#N)c(N3CCOCC3)nc2cc1Cl,-10,106,12,5,14,101,x,x,
N#Cc1ccc(CSc2nc(N)cc(N)n2)cc1,x,97,2,0,-6,103,x,x,
CC(=O)N1CCN(C(=S)NC(=O)C23CC4CC(CC(C4)C2)C3)CC1,1,116,48*,4,-6,109,3,-8,
O=C(CN1CCCCC1)N1CCCc2c1c(=O)oc1ccc(OCc3ccccc3)cc21,-38,112,35,8,6,111,x,x,
CCN1C(=NCCc2ccc(Br)cc2)N[C@@H](c2ccccc2)[C@H](C(=O)OC)[C@H]1C,2,x,45*,x,31,x,12,2,
CC(=O)C1=C(O)C(=O)N(CCc2c[nH]c3ccccc23)C1c1ccc(C)cc1 (stereo not given),9,97,4,-7,7,97,x,x,
Cc1cc2ccccc2n1CCNC(=O)C1CC1,2,99,-1,0,24,89,x,x,
O=C(Cc1ccc([N+](=O)[O-])cc1)N/N=C/c1ccc([N+](=O)[O-])o1,x,106,8,6,-16,105,x,x,
CC(C)NC[C@@H](O)c1ccc(O)c(O)c1,2,85,43*,-2,13,101,14,5,
COCCN(C(=O)COC(=O)/C=C/c1ccc(C(F)(F)F)cc1)c1c(N)n(Cc2ccccc2)c(=O)[nH]c1=O,1,x,44*,x,-12,x,6,3,
SMILES,UCH37 DUB inh,MEKK3 PB1 HTS,Apaf1 inhib,MEKK2mut PB1 HTS,UBC13 inh,MEKK2 WT-MEK5,Apaf-1 inh conf2,Rh110 quench,others
COCCCNC(=O)c1c[nH]c2ccc(S(=O)(=O)N3CCC4(CC3)OCCO4)cc2c1=O,4,105,-2,-1,12,95,x,x,
COc1cc2cc(NC(C)=O)cc(NCc3ccccc3)c2cc1OC,-36,99,88*,1,-30,107,40,0,Apaf1 inh interf=>100
O=C(Nc1cccc(S(=O)(=O)N2CCCCC2)c1)c1ccccn1,2,102,-9,1,3,103,x,x,
CC1=NN(c2ccccc2)C(=O)/C1=C\c1ccc(Br)s1,5,105,96*,-1,-8,98,38,1,
Cc1nc2scc(C)n2c(=O)c1S(=O)(=O)N1CCN(c2cccc(C(F)(F)F)c2)CC1,-1,104,14,-6,0,95,x,x,
OCCN1CCN(c2nc(-c3ccccc3)nc3c2oc2ccccc23)CC1,0,103,5,7,4,110,x,x,
Cc1cc(/C=N/n2cnnc2)c(C)n1-c1ccc(OCc2ccc(Cl)cc2Cl)cc1,x,114,46*,4,5,108,28,6,
C#CCOCCOCCOCCNc1nc(N2CCN(C(=O)[C@H]([C@@H](C)CC)n3cc(CCCCN)nn3)CC2)nc(N2CCN(C(=O)[C@H](C)n3cc(CCCN=C(N)N)nn3)CC2)n1,0,x,14,x,30,x,x,x,
Nc1ccc2nc3c(c(Cl)c2c1)CCCC3,-80,83,64*,-20,-2,84,23,2,
O=C(Nc1ccc2c(c1)CCC2)c1cnccn1,6,93,-1,3,-14,99,x,x,
COc1ccc(N/C=C2\CCc3ccccc3C2=O)cc1,2,98,79*,-1,-67,101,36,16,
COc1ccc(CCNC(=O)c2ccc([N+](=O)[O-])cc2)cc1,4,100,3,5,-8,102,x,x,
Cc1ccc(-n2nc3ccc(N)cc3n2)cc1C,-480,104,80*,4,-23,102,29,1,
CCN(c1ccccc1)c1cc2ccccc2c(=O)[nH]1,x,101,96*,-5,-26,97,59*,5,Apaf1 inh interf=>100
O=C(CSc1nc2ccccc2[nH]1)Nc1nc(-c2cccc(Br)c2)cs1,5,102,6,12,15,93,x,x,
COc1nc(N(C)C)nc(N(C)c2cc(Cl)cc(Cl)c2)n1,4,104,0,12,5,107,x,x,
CCCn1nc(C(=O)Nc2ccc(-n3cnnn3)cc2)c2ccccc2c1=O,-40,x,71*,x,5,x,8,5,
O=C(CSc1nnc(-c2ccc(F)cc2)n1CC1CCCO1)NCc1ccco1 (stereo not given),1,105,54*,5,14,114,36,6,
Cc1ccc(C)c2nc(Cl)c(C#N)cc12,-52,100,7,-11,-7,97,x,x,

# Bioassay records: PubChem, several laboratories
